The text below walks through data of ChEMBL document CHEMBL1143438, “N-Glycine-sulfonamides as potent dual orexin 1/orexin 2 receptor antagonists” (Bioorg Med Chem Lett, 2008).

Data set [1] concerns the target T1, Orexin/Hypocretin receptor type 1 (Homo sapiens, UniProt O43613).
T1 sequence (O43613 whole entry): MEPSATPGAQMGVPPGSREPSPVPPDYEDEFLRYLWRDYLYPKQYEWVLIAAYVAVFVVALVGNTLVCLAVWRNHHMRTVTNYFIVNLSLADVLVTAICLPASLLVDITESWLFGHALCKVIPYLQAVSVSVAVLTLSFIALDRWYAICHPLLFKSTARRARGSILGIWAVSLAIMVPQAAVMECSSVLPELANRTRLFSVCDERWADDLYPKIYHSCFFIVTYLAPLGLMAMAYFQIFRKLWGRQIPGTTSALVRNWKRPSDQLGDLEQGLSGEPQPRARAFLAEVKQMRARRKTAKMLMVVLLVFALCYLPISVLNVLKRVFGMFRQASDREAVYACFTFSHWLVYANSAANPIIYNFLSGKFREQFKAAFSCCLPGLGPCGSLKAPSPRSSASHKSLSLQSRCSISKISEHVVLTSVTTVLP
Briefly: Inhibition of human OX1 receptor expressed in CHO cells assessed as […] calcium mobilization by FLIPR assay. The class given is functional, cell-based. Put shortly:
(§1)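 CHO cells expressing human OX1 or OX2 receptor, loaded with fluo-3 AM at 37 °C in 5% CO2, then washed. Antagonist added at varying concentrations before orexin A; intracellular Ca2+ rise read as fluorescence change by FLIPR. IC50 taken as concentration inhibiting 50% of agonist response.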

Data set [2] has as its target T2, Orexin receptor type 2 (Homo sapiens, UniProt O43614).
T2 sequence (O43614 whole entry): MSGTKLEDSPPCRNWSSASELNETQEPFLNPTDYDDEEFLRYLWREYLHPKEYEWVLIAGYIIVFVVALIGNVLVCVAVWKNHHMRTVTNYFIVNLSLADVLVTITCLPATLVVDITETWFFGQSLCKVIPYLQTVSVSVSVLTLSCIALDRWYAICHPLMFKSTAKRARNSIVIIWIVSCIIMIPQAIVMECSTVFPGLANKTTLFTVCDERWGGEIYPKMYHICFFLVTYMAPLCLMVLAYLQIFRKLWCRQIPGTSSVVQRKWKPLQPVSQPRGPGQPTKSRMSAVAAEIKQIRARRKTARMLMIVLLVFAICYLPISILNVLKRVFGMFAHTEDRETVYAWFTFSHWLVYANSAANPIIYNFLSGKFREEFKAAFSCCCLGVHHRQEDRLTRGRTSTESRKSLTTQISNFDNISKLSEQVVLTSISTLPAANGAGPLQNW
Briefly: Inhibition of human OX2 receptor expressed in CHO cells assessed as […] calcium mobilization by FLIPR assay. In kind it is functional, cell-based. Summed up: as §1
In general terms: A change in cytosolic calcium serves as a functional read-out for many receptors and channels.

A short description of data set [3]: Half life in Wistar rat at 1 mg/kg, iv. In kind it is ADME, organism-based. Also on record: dose 1 mg/kg, route intravenous. The note with it: in vivo. Put shortly: (§2)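 Male Wistar rats on 12-h light/dark cycle; single iv dose 1 mg/kg in 5%/95% (v/v) DMSO : 30/70 hydroxypropyl-β-cyclodextrin/sterile water; one or two animals. Serial blood drawn into Na-EDTA tubes at various time-points, centrifuged to plasma; parameters (clearance mL/min kg, Vss L/kg) derived from plasma concentration–time profiles.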

Data set [4] can be described thus: AUC in Wistar rat at 1 mg/kg, iv. The conditions noted are these: plasma. Also on record: dose 1 mg/kg, route intravenous. The class given is ADME, organism-based. Put shortly:
as §2

Data set [5] in a line: Clearance in Wistar rat plasma at 1 mg/kg, iv. The class given is ADME, organism-based. Also on record: dose 1 mg/kg, route intravenous. Summed up:
as §2

A short description of data set [6]: Volume of distribution at steady state in Wistar rat at 1 mg/kg, iv. The class given is ADME, organism-based. Also on record: dose 1 mg/kg, route intravenous. The note with it: in vivo, read-out: Vdss. Summed up: as §2
Data set [7] can be described thus: Cmax in Wistar rat at 10 mg/kg, po. The class given is ADME, organism-based. Also on record: dose 10 mg/kg, route oral. The note with it: in vivo. Summed up:
(§3)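 Oral dosing of male Wistar rats at 10 mg/kg formulated in 100% PEG-400, three animals. Serial blood collected into Na-EDTA at various times, spun to plasma. Cmax (ng/mL), Tmax (h), AUC (ng h/mL) from plasma concentration–time curve; F as percent of dose.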

The nature of data set [8]: AUC in Wistar rat at 10 mg/kg, po. The class given is ADME, organism-based. Also on record: dose 10 mg/kg, route oral. The note with it: plasma. Summed up:
as §3

A short description of data set [9]: Tmax in Wistar rat at 10 mg/kg, po. Also on record: dose 10 mg/kg, route oral. The class given is ADME, organism-based. The conditions noted are these: in vivo. Summed up:
as §3

The nature of data set [10]: Oral bioavailability in Wistar rat at 10 mg/kg. The class given is ADME, organism-based. The conditions noted are these: in vivo. Put shortly: as §3
Data set [11] deals with Rattus norvegicus. The data set is described as follows: Effect on behavioral activity in po dosed Wistar rat assessed as change in time spent on non-rapid eye movement sleep in dark. In kind it is functional, organism-based. Summed up:
(§4)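 Freely moving adult male Wistar rats with radiotelemetric probes recording EEG, EMG, locomotor activity and body temperature in home cage; oral dosing in 100% PEG-400 at start of dark phase (100, 300 mg/kg). Home cage activity, active wake, non-REM and REM time integrated over 12-h night. Groups of 7–8, crossover, ≥4-day washout; mean ± SEM, one-way ANOVA with Bonferroni post hoc.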

In data set [12] the test system is Rattus norvegicus. Briefly: Effect on behavioral activity in po dosed Wistar rat assessed as change in time spent on rapid eye movement sleep in dark. The class given is functional, organism-based. Summed up: as §4
Data set [13] concerns Rattus norvegicus. Briefly: Effect on behavioral activity in po dosed Wistar rat assessed as change in time spent active wake in dark. In kind it is functional, organism-based. Put shortly:
as §4

Data set [14] has as its system Rattus norvegicus. Briefly: Effect on behavioral activity in po dosed Wistar rat assessed as decrease in home cage activity in dark. The class given is functional, organism-based. Put shortly:
as §4

For data set [15], the system named is Rattus norvegicus. The data set is described as follows: Effect on behavioral activity in po dosed Wistar rat assessed as increase in time spent on non-rapid eye movement sleep after 12 hrs in dark. In kind it is functional, organism-based. Put shortly: as §4
The test system of data set [16] is Rattus norvegicus. The data set is described as follows: Effect on behavioral activity in po dosed Wistar rat assessed as increase in time spent on rapid eye movement sleep after 12 hrs in dark. The class given is functional, organism-based. Put shortly:
as §4

The test system of data set [17] is Rattus norvegicus. Briefly: Drug level in Wistar rat brain at 100 mg/kg, po. Also on record: dose 100 mg/kg, route oral. In kind it is ADME, organism-based. The conditions noted are these: in vivo. Put shortly: (§5)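 Male Wistar rats given 100 mg/kg po; plasma, CSF and brain sampled 1 and 3 h post-dose from same animal (±5 min). Blood from vena cava caudalis into EDTA; CSF from cisterna magna avoiding blood; brain taken after cardiac perfusion with 10 mL 0.9% NaCl, homogenized in 1 volume cold phosphate buffer pH 7.4; total brain concentration in ng/g.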

Data set [18] can be described thus: Drug level in Wistar rat brain at 100 mg/kg, po after 3 hrs. Also on record: dose 100 mg/kg, route oral. In kind it is ADME, organism-based. The conditions noted are these: read-out: Drug uptake. Summed up:
as §5

Data set [19] deals with Rattus norvegicus. The data set is described as follows: Effect on behavioral activity in Wistar rat assessed as increase in time spent on non-rapid eye movement sleep at 300 mg/kg, po after 12 hrs. In kind it is functional. Put shortly:
as §4

The test system of data set [20] is Rattus norvegicus. Briefly: Effect on behavioral activity in Wistar rat assessed as increase in time spent on rapid eye movement sleep at 300 mg/kg, po after 12 hrs. The class given is functional. Put shortly:
as §4

pIC50: −log10 of the molar value. Active and inactive are the calls of the source. The rule behind the calls is not given here.

For `CCN(C(=O)CN(c1cc(N(C)C)ccc1Cl)S(=O)(=O)c1ccc(OC)c(OC)c1)c1cccc(C)n1`, the values for the negative logarithm of the IC50 (pIC50) in data set [1] and in data set [2] were 7.77 and 8.30, respectively. Moreover, the half-life – broadly, the time in which the quantity being followed falls by half – in [3] was 30 min. For the same compound, the AUC (commonly concentration integrated over time) in data set [4] is 434 ng·h/mL; in data set [8] it was 2290 ng·h/mL. In addition, the clearance (in general, the volume of plasma or blood freed of the substance per unit of time) in data set [5] was found to be 38 mL/min/kg. Also, the Vd in data set [6] is 1.7 L/kg. Moreover, in [7], the highest level (Cmax) was 582 ng/mL. Also, in [9], the Tmax (in general, the time at which the peak concentration occurs) is 30 min. In addition, in data set [10], the bioavailability (as a rule, dose-corrected exposure relative to a reference, in per cent) turned out to be 35%. In addition, the result in data set [11], in data set [12] and in [13] was Active. Also, the Activity entry in data set [14] is “Dose-dependent effect”; in [15], “Dose-dependent effect”; in data set [16] it was “Dose-dependent effect”; in data set [19], 83%; in data set [20], 17%. In data set [17], this compound returned a Drug uptake of 10 ng/g. In addition, the concentration at 3 h in data set [18] was 66 ng/g.
